# SENP6 block: blocks the human protease SENP6; Recombinant SENP6 catalytic domain, aminoluciferin luminescence; inhibition, % at 10 µM; 330,000 compounds, 1.8% hits; Q9GZR1;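 active = inhibition above about 50% at the single tested dose, limit read from the data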;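 also: plate controls were DMSO wells with enzyme for no effect and DMSO wells lacking enzyme for full effect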
# SENP8 block-1: blocks human SENP8 cleavage of Nedd8 substrate | recombinant SENP8, Nedd8 substrate fluorescence | Q96LD8 | 360,000 compounds, 0.64% hits | inhibition, % at 20 µM | AID 602440; in the data active = inhibition mostly above about 40%, no sharp cut-off; inactive = mostly below about 27%
# Target sequence (Q96LD8 whole entry, looked up): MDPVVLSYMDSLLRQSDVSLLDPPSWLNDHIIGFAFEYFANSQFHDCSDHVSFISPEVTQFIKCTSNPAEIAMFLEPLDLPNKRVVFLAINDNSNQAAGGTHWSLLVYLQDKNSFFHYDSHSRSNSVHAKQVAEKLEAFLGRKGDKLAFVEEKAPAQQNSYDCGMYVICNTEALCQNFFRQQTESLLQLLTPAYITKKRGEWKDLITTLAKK
# SENP8 block-2: SENP8 protease inhibition; Q96LD8; purified SENP8, Z-RLRGG-aminoluciferin cleavage, luminescence; inhibition, % at 10 µM; 330,000 compounds, 1.2% hits; AID 2540; in the data active = inhibition above about 50%
# Platelet DG rel: modulates dense granule release in human platelets; AID 1663; inhibition, %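 (compounds screened at 7.5 µM in platelet-rich plasma)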; 300,000 compounds, 0.22% hits; human platelet-rich plasma, SFLLRN dense granule ATP release, luminescence;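 active = mean replicate score, as percent of positive control, at or above 50; inconclusive = mean below 50 but at least one replicate at or above 50; inactive = mean and every replicate below 50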
# SENP1 FRET inh: blocks the human SENP1 SUMO protease catalytic domain | Q9P0U3 | recombinant SENP1 catalytic domain, CyPet-SUMO1-YPet FRET cleavage | AID 624204 | 360,000 compounds, 0.21% hits | inhibition, % at 10 µM;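 active = inhibition at least 30% at 10 µM, raw YFP signal under a set limit, fluorescence ratio 0.5 to 1.5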;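 also: 0% = enzyme with DMSO and 100% = no enzyme wells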
# Target sequence (Q9P0U3 419-644 limits assumed): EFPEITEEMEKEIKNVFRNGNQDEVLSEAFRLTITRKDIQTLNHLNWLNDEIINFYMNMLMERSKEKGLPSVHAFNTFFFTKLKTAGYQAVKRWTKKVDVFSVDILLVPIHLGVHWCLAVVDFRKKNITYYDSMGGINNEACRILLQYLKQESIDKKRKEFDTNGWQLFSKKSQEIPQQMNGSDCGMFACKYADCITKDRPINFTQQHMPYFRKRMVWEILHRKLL
#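 material = recombinant human SENP1 catalytic domain, His6-tagged | quantity = 20 pM enzyme | reagent = 25 nM SUMO1 FRET substrate | compound dosing = 10 µM single point, 0.5% DMSO | timing = 50 min enzyme reaction, room temperature, light-protected | detection = FRET, CFP and YFP emission | control set = no-enzyme low, enzyme-DMSO high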
# SENP7 block: blocks the human protease SENP7. Q9BQF6. recombinant SENP7, Z-RLRGG-aminoluciferin luminescence, 40 min. inhibition, % at 5 µM. 330,000 compounds, 1.5% hits. AID 434973;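 active = inhibition above about 50% at the single test dose, limit read from the data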;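 also: plate controls were DMSO with enzyme for no effect and no enzyme buffer wells for full effect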
# SENP8 conf: human SENP8 inhibition, confirmed; shares compounds with SENP7 block; Recombinant SENP8, Z-RLRGG-aminoluciferin luminescence, 60 min; inhibition, % at 12.5 µM; 6,200 compounds, 40% hits; AID 488912;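 active = mean inhibition across replicates above about 50%, limit read from the data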
# SENP6 conf: human SENP6 inhibition, confirmed; shares compounds with SENP7 block; recombinant SENP6, Z-RLRGG-aminoluciferin luminescence; inhibition, % at 12.5 µM; 6,200 compounds, 58% hits; AID 488915
# SENP7 confirm: confirmation of human SENP7 protease inhibitors; AID 488917; inhibition, % at 12.5 µM; shares compounds with SENP7 block; recombinant SENP7, Z-RLRGG-aminoluciferin luminescence, 40 min; 6,200 compounds, 69% hits
# Casp3 SENP sel: caspase-3 inhibition (SENP selectivity assay). shares compounds with SENP7 block. purified caspase-3, Z-DEVD-aminoluciferin luminescence, 60 min. inhibition, % at 12.5 µM. 6,200 compounds, 60% hits. AID 488918;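 active = mean inhibition above about 50%, limit read from the data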;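 also: plate controls were enzyme with DMSO for no effect and wells without caspase-3 for full effect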
# Target sequence (P42574 28-227 limits assumed): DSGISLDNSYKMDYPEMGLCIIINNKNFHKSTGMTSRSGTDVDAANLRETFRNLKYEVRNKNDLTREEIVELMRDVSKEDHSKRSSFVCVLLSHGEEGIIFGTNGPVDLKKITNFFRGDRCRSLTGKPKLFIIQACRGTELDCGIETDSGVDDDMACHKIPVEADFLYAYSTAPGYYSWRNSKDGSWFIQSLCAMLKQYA
# Luc interf: interferes with luciferase luminescence in SENP counter-screen; Pre-incubated SENP8/Z-RLRGG-aminoluciferin, luciferase luminescence interference; inhibition, % at 12.5 µM; shares compounds with SENP7 block; AID 488919; 6,200 compounds, 39% hits;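 active = mean inhibition above about 50% when retested at one dose, limit read from the data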;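 also: plate controls were DMSO wells with completed reaction for no effect and substrate without enzyme for full effect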
# * = called active by the depositor; i = inactive; ? = inconclusive; . = no result given. An excerpt weighted towards active compounds, which were near 2.6% of everything screened.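 The calls were made as follows, unless noted: active = mean inhibition above about 50% in the one-dose retest (limit read from the data); inactive = the rest.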
SMILES,SENP6 block,SENP8 block-1,SENP8 block-2,Platelet DG rel,SENP1 FRET inh,SENP7 block,SENP8 conf,SENP6 conf,SENP7 confirm,Casp3 SENP sel,Luc interf
O=C(Nc1ccccn1)c1ccc(Br)s1,67*,8,38,3,2,65*,66*,63*,88*,76*,67*
COc1ccc(/C=N/Nc2nncc3ccccc23)cc1,99*,-2,97*,68*,1,97*,97*,100*,104*,99*,99*
COc1ccc(CC(=O)Nc2ccc(-c3cn4ccccc4n3)cc2)cc1,-3,i,-14,?,4,-13,.,.,.,.,.
O=C1c2ccccc2C(=O)C1c1ccc(O)cc1,46,-363,-1,5,-35,-7,.,.,.,.,.
Cn1cc(Cl)c(C(=O)NNC(=S)NCc2ccco2)n1,8,-1,-2,1,-1,4,.,.,.,.,.
CCN(CC)S(=O)(=O)c1ccc(C)c(C(=O)Oc2cccc(-c3cnc4ccccc4n3)c2)c1,0,1,-10,-1,3,1,.,.,.,.,.
COc1ccc(/C=C(\C#N)C(=O)Nc2cccc(C)n2)cc1,50*,8,51*,-9,2,36,11,18,16,11,21
OC[C@@H]1CN(Cc2ccc(-c3ccccc3)cc2)C[C@H](n2cnc3c(N4CCCC4)ncnc32)O1,.,13,.,.,-3,.,.,.,.,.,.
Cc1ccc(C)c(NC(=S)Nc2cccc3cnccc23)c1,79*,-95,77*,0,-6,54*,12,17,2,3,-2
CC(=O)Nc1ccc(NC(=O)C(C)OC(=O)c2cccc(S(=O)(=O)N3CCCCCC3)c2)cc1 (stereo not given),-4,6,-2,27,1,-5,.,.,.,.,.
C(=C\c1ccccc1)/CN1CCN(C(CCc2ccccc2)c2nnnn2C2CCCC2)CC1 (stereo not given),.,26,.,.,-1,.,.,.,.,.,.
CCOc1ccc2nc(NC(=O)c3ccoc3C)sc2c1,96*,-158,98*,69*,-6,100*,99*,100*,103*,99*,81*
Cn1c(NCc2cc(Br)ccc2O)nc2ccccc21,-20,-3,-11,-2,0,-12,.,.,.,.,.
COC(=O)c1ccc(-c2nc(-c3ccc(Br)o3)no2)cc1,0,10,-5,6,3,52*,-13,-7,18,16,2
COc1ccc(-c2ccn(-c3cccc(F)n3)n2)cc1,2,-182,8,.,-16,4,.,.,.,.,.
Nc1nn(-c2ccccc2)c(N)c1N=Nc1ccc2c(c1)OCO2,62*,40,9,-14,-4,29,40,41,76*,45,61*
O=C(Nc1ncccc1O)c1ccc(OCC2CCCO2)cc1 (stereo not given),45,-2,21,31,1,51*,44,42,77*,82*,49
Cc1cccc(C(=O)n2c(=S)nc3cc(C)ccn32)c1,75*,-20,58*,30,0,81*,63*,72*,87*,46,30
COc1ccc(C(=O)Nc2nc3ccccc3s2)cc1,96*,-28,89*,6,4,93*,-9,94*,101*,88*,85*
N/C(=N\OC(=O)c1cccc(Cl)c1)c1ccccn1,92*,11,87*,12,4,94*,90*,90*,100*,95*,45
CN(C)c1ccc(/C=C2\CCCCC2=O)cc1,62*,-24,48,6,-79,63*,46,62*,81*,60*,29
O=C(NC(=S)Nc1nc2ccccc2s1)c1cccs1,76*,2,43,0,-6,20,13,8,26,13,12
C=C(c1cn(C(C)=O)c2ccccc12)c1cn(C(C)=O)c2ccccc12,.,-6,.,.,-3,.,.,.,.,.,.
O=C(COC(=O)c1ccc([N+](=O)[O-])s1)NC(=O)NCc1ccccc1,87*,23,66*,1,2,32,75*,84*,40,6,-3
Cc1cc(C)n(C(C)CC(=O)N2CCc3ccccc32)n1 (stereo not given),-22,0,-14,-12,1,-12,.,.,.,.,.
SMILES,SENP6 block,SENP8 block-1,SENP8 block-2,Platelet DG rel,SENP1 FRET inh,SENP7 block,SENP8 conf,SENP6 conf,SENP7 confirm,Casp3 SENP sel,Luc interf
Cc1occc1C(=O)N/N=C/c1ccc(Br)s1,88*,2,81*,8,1,88*,-8,78*,95*,89*,53*
CCOC(=O)c1ccccc1N/C=C/C(=O)c1ccccc1,50*,-310,8,-3,-55,31,32,36,64*,36,34
CC(=O)Nc1nc(C)c(C(C)=O)s1,-5,10,-8,-3,-1,-10,.,.,.,.,.
COc1cc(/C=C2\C(=O)N(c3ccc(NC(C)=O)cc3)N=C2c2ccccc2)ccc1O,32,10,5,-5,2,33,.,.,.,.,.
COc1ccc(C(=O)CSc2nnc(Cc3ccccc3)o2)cc1,-38,10,-9,14,2,60*,7,9,8,4,3
N#Cc1c(N)n(CCNC(=O)c2ccc(Cl)cc2)c2nc3ccccc3nc12,70*,i,42,-2,-18,41,4,6,5,2,-5
O=C(Nc1ccc(Cl)cc1[N+](=O)[O-])c1ccc2c(c1)OCCO2,17,9,-16,3,3,64*,15,10,8,6,-5
CCS(=O)(=O)N1Cc2cc(C(=O)NCCOC)nc(-c3cccc(-c4ccncc4)c3)c2[C@H]1CCO,.,6,.,.,1,.,.,.,.,.,.
C=C1CCN(c2ccc(C(=O)NCc3ccc(OC)cc3)cc2[N+](=O)[O-])CC1,-6,24,0,1,3,1,.,.,.,.,.
COc1cccc(C(=O)OCC(=O)NCC2CCCO2)c1 (stereo not given),10,4,-11,.,2,14,.,.,.,.,.
O=C(NN1C(=O)c2ccccc2C1=O)C1C2CCCCC21 (stereo not given),7,18,-7,2,3,-2,.,.,.,.,.
CSc1ccc(/C=N/Nc2ccc(Cl)c(C(=O)O)c2)cc1,76*,-69,77*,6,0,-4,-28,91*,100*,25,92*

# Bioassay records as filed in PubChem.
